Reference: ChEMBL document CHEMBL4350958, “Rational Design of Short Peptide Variants by Using Kunitzin-RE, an Amphibian-Derived Bioactivity Peptide, for Acquired Potent Broad-Spectrum Antimicrobial and Improved Therapeutic Potential of Commensalism Coinfection of Pathogens” (J Med Chem, 2019)
Converted amounts (≈) assume the structure as drawn. Where a SMILES comes first, the peptide text is derived from it.

Assays:
[1] = system: Escherichia coli; assay: Antibacterial activity against Escherichia coli ATCC 25922 measured after 18 to 24 hrs in presence of KCl; assay type: functional
[2] = Conformational stability in pH 7.4 sodium phosphate buffer assessed as absorption spectra at minimum dichroic band at 35 uM by CD spectra analysis; assay type: physicochemical; conditions: pH 7.4, 35 µM
Outline: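 CD spectra from 190 to 250 nm of peptide at 35 μM in 10 mM PBS, 30 mM SDS micelles or 50% TFE, recorded in a 1.0-mm quartz cell. Ellipticity was converted to mean residue ellipticity. Three independent scans, each averaged over more than 3 runs.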

[3] = system: Escherichia coli; assay: Antibacterial activity against Escherichia coli ATCC 25922 measured after 18 to 24 hrs in presence of NH4Cl; assay type: functional
[4] = system: Candida albicans; assay: Antifungal activity against Candida albicans cgmcc2.2086 measured after 48 hrs in presence of CaCl by broth microdilution method; assay type: functional; conditions: cgmcc2.2086, 48 h
[5] = system: Staphylococcus aureus; assay: Antibacterial activity against Staphylococcus aureus ATCC 25923 measured after 24 hrs; assay type: functional; conditions: ATCC 25923, 24 h
Outline: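 Broth microdilution modified from NCCLS. Mid-log bacteria at (0.5–1) × 10^5 CFU mL−1 in MHB, mixed with peptides serially diluted in 0.2% BSA. Incubated 24 h at 37 °C, read at A492. MIC taken as lowest concentration giving 95% growth inhibition. At least three independent experiments, each with three technical replicates.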

[6] = system: Staphylococcus aureus; assay: Antibacterial activity against Staphylococcus aureus ATCC 29213 measured after 18 to 24 hrs in presence of ZnCl2; assay type: functional
Outline: (§1)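 MIC broth microdilution (MHB, 0.2% BSA peptide diluent, A492, 95% inhibition) run in the presence of physiological salts at final concentrations of 6 μM NH4Cl or 8 μM ZnCl2. Three independent assays, each with three technical replicates.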

[7] = system: Staphylococcus aureus; assay: Antibacterial activity against Staphylococcus aureus ATCC 29213 measured after 18 to 24 hrs in presence of FeCl3; assay type: functional
[8] = system: Candida albicans; assay: Antifungal activity against Candida albicans cgmcc2.2086 measured after 48 hrs in presence of KCl by broth microdilution method; assay type: functional; conditions: cgmcc2.2086, 48 h
[9] = system: Candida albicans; assay: Antifungal activity against Candida albicans cgmcc2.2086 measured after 48 hrs in presence of NH4Cl by broth microdilution method; assay type: functional; conditions: cgmcc2.2086, 48 h
[10] = system: Escherichia coli; assay: Antibacterial activity against Escherichia coli 078 measured after 24 hrs; assay type: functional; conditions: Escherichia coli, 078, 24 h
Outline: (§2)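 Broth microdilution adapted from NCCLS. Mid-log bacteria were diluted in MHB to a final (0.5–1) × 10^5 CFU mL−1. Peptides were serially diluted in 0.2% BSA and mixed with an equal volume of cells. After 24 h at 37 °C, MIC was read at A492 as the lowest concentration inhibiting 95% of growth. At least three independent experiments, each with three technical replicates.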

[11] = system: Candida albicans; assay: Antifungal activity against Candida albicans cgmcc2.2086 measured after 48 hrs in presence of NaCl by broth microdilution method; assay type: functional; conditions: cgmcc2.2086, 48 h
[12] = system: Staphylococcus aureus; assay: Antibacterial activity against Staphylococcus aureus ATCC 29213 measured after 18 to 24 hrs in presence of NH4Cl; assay type: functional; outline: as §1
[13] = system: Salmonella typhimurium; assay: Antibacterial activity against Salmonella typhimurium C7731 measured after 24 hrs; assay type: functional, Salmonella enterica subsp. enterica serovar Typhimurium; conditions: Salmonella enterica, C7731, 24 h; outline: as §2
[14] = Therapeutic index, ratio of MHC10 for hemolytic activity in human RBC to MIC95 against Candida parapsilosis cgmcc2.3989; assay type: toxicity; conditions: human red blood cells (erythrocytes), read-out: TI
Outline: (§3)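 Therapeutic index = MHC divided by MIC. MHC is the lowest concentration giving >10% lysis of human RBC (1 h, 37 °C, 1-128 µM, A576). MIC is 95% growth inhibition by broth microdilution: bacteria in MHB 24 h at 37 °C; Candida in MOPS-buffered RPMI 1640 at (0.5–1) × 10^3 CFU mL−1, 48 h at 28 °C.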

[15] = system: Erythrocyte; assay: Hemolytic activity in human RBC measured after 1 hr; assay type: ADME, cell-based
Outline: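 Fresh healthy-donor human erythrocytes at ~1% (v/v) in PBS pH 7.4, mixed 1:1 with peptide (1–128 µM), 1 h at 37 °C. After centrifugation at 1000×g, supernatant hemoglobin read at 576 nm. Untreated cells set 0% and 0.1% Triton X-100 set 100%. MHC defined as the concentration giving >10% hemolysis. Three or more independent experiments, triplicates.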

[16] = system: Candida albicans; assay: Antifungal activity against Candida albicans cgmcc2.2086 measured after 48 hrs in presence of FeCl by broth microdilution method; assay type: functional; conditions: cgmcc2.2086, 48 h
[17] = system: Escherichia coli; assay: Antibacterial activity against Escherichia coli ATCC 25922 measured after 18 to 24 hrs in presence of ZnCl2; assay type: functional
[18] = system: Pseudomonas aeruginosa; assay: Antibacterial activity against Pseudomonas aeruginosa ATCC 27853 measured after 24 hrs; assay type: functional; conditions: ATCC 27853, 24 h; outline: as §2
[19] = Therapeutic index, ratio of MHC10 for hemolytic activity in human RBC to MIC95 against Candida albicans cgmcc2.2086; assay type: toxicity; conditions: human red blood cells (erythrocytes), read-out: TI; outline: as §3
[20] = system: Candida tropicalis; assay: Fungicidal activity against Candida tropicalis cgmcc2.1975 incubated for 48 hrs followed by replating on YM agar plate and measured after 48 hrs; assay type: functional
Outline: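 Yeast diluted in MOPS-buffered RPMI 1640 to (0.5–1) × 10^3 CFU/mL (CLSI M27-A2, modified) and mixed 1:1 with peptide serially diluted in 0.2% BSA. After 48 h at 28 °C, 50 μL per well was plated on YM agar and incubated 48 h at 28 °C. MFC taken as the lowest concentration killing ≥99.9% of cells. Three or more independent experiments, triplicate wells.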

[21] = system: Escherichia coli; assay: Bactericidal activity against Escherichia coli ATCC 25922 incubated for 24 hrs followed by replating on agar plate and measured after overnight incubation; assay type: functional; conditions: ATCC 25922, 24 h, read-out: MBC>99.9
Outline: (§4)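 After the 24 h, 37 °C MHB microdilution (0.5–1 × 10^5 CFU mL−1 inoculum, peptides diluted in 0.2% BSA), 50 μL from each well was plated on agar and incubated overnight. MBC was taken as the lowest concentration killing >99.9% of cells. Three or more independent experiments, each with triplicate technical replicates.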

[22] = system: Escherichia coli; assay: Bactericidal activity against Escherichia coli 078 incubated for 24 hrs followed by replating on agar plate and measured after overnight incubation; assay type: functional; conditions: Escherichia coli, 078, 24 h; read-out: MBC>99.9; outline: as §4
[23] = system: Escherichia coli; assay: Bactericidal activity against Escherichia coli UB1005 incubated for 24 hrs followed by replating on agar plate and measured after overnight incubation; assay type: functional; conditions: UB1005, 24 h, read-out: MBC>99.9
Outline: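 Mid-log bacteria diluted in MHB to (0.5–1) × 10^5 CFU/mL and mixed 1:1 with peptide serially diluted in 0.2% BSA. After 24 h at 37 °C, 50 μL of each mixture was plated on agar and incubated overnight. MBC taken as the lowest concentration killing >99.9% of cells. At least three independent experiments, each with three technical replicates.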

Compound | MIC95 [1] | Wavelength of minimum CD band [2] | MIC95 [3] | MIC95 [4] | MIC95 [5] | MIC95 [6] | MIC95 [7] | MIC95 [8] | MIC95 [9] | MIC95 [10] | MIC95 [11] | MIC95 [12] | MIC95 [13] | selectivity ratio [14] | MHC10 [15] | MIC95 [16] | MIC95 [17] | MIC95 [18] | selectivity ratio [19] | MBC [21] | other results
H-AAKIILNPKFR-NH2 | 128 µM | 200 nm | > 128 µM | > 128 µM | > 128 µM | > 128 µM | > 128 µM | > 128 µM | > 128 µM | > 128 µM | > 128 µM | > 128 µM | > 128 µM | 2 | > 128 µM | > 128 µM | > 128 µM | > 128 µM | 2 | – | –
H-AARIILRRRFR-NH2 | 64 µM | 200 nm | 8 µM | > 128 µM | 32 µM | 16 µM | 16 µM | 128 µM | > 128 µM | 16 µM | > 128 µM | 16 µM | 8 µM | 3.17 | > 128 µM | > 128 µM | 8 µM | > 128 µM | 3.17 | 16 µM | MFC<=99.9 [20]: 128 µM; MBC [22]: 32 µM; MBC [23]: 64 µM
H-AARIILRNRFR-NH2 | 64 µM | 200 nm | 16 µM | > 128 µM | > 128 µM | > 128 µM | > 128 µM | > 128 µM | > 128 µM | 16 µM | > 128 µM | > 128 µM | 32 µM | 2 | > 128 µM | > 128 µM | 32 µM | > 128 µM | 2 | 64 µM | MBC [22]: 32 µM; MBC [23]: 32 µM
H-AARIILRPRFR-NH2 | 16 µM | 200 nm | 16 µM | > 128 µM | > 128 µM | > 128 µM | > 128 µM | > 128 µM | > 128 µM | 8 µM | > 128 µM | > 128 µM | 16 µM | 2 | > 128 µM | > 128 µM | 32 µM | > 128 µM | 2 | 32 µM | MBC [22]: 16 µM; MBC [23]: 16 µM
CC[C@H](C)[C@H](NC(=O)[C@H](CCCCN)NC(=O)[C@H](C)NC(=O)[C@H](C)N)C(=O)N[C@H](C(=O)N[C@@H](CC(C)C)C(=O)N[C@@H](CC(N)=O)C(=O)N1CCC[C@H]1C(=O)N[C@@H](CCCCN)C(=O)N[C@@H](Cc1ccccc1)C(=O)N[C@@H](CCCNC(=N)N)C(=O)N[C@@H](CS)C(=O)N[C@@H](CCCCN)C(=O)N[C@@H](C)C(=O)N[C@@H](C)C(=O)N[C@@H](Cc1ccccc1)C(=O)N[C@@H](CS)C(N)=O)[C@@H](C)CC (H-AAKIILNPKFRCKAAFC-NH2) | 32 µM | 200 nm | 32 µM | > 128 µM | 64 µM (≈ 121 µg/mL) | > 128 µM | > 128 µM | > 128 µM | > 128 µM | > 128 µM | > 128 µM | > 128 µM | > 128 µM | 0.25 | 32 µM | > 128 µM | 64 µM | > 128 µM | 0.25 | 64 µM (≈ 121 µg/mL) | MBC [23]: 128 µM (≈ 242 µg/mL)
H-AARIILRDRFR-NH2 | 128 µM | 200 nm | > 128 µM | > 128 µM | > 128 µM | > 128 µM | > 128 µM | > 128 µM | > 128 µM | > 128 µM | > 128 µM | > 128 µM | > 128 µM | 2 | > 128 µM | > 128 µM | > 128 µM | > 128 µM | 2 | – | –
